The source of these data is ChEMBL document CHEMBL1129335, “Synthesis and structure-activity relationships of 2-substituted D-tryptophan-containing peptidic endothelin receptor antagonists: importance of the C-2 substituent of the D-tryptophan residue for endothelin A and B receptor subtype selectivity” (J Med Chem, 1996).

Molecules are shown by their SMILES.

Experiment [1] concerns the target T1, Endothelin-1 receptor (Sus scrofa, UniProt Q29010).
T1 sequence (Q29010 whole entry): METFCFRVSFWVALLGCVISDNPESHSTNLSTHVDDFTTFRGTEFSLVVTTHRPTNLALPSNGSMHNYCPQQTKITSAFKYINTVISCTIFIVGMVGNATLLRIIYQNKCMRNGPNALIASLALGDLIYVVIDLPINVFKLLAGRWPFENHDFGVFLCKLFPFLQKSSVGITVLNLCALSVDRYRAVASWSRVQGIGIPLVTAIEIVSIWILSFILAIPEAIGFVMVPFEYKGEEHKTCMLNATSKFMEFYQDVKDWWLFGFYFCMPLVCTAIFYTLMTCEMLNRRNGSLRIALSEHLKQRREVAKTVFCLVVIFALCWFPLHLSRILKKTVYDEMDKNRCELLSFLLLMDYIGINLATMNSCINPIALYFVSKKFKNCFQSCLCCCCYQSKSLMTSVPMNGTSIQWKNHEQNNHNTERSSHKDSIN
Put plainly: Binding affinity towards endothelin A receptor in porcine aortic smooth muscle membranes. A digest of the protocol:
(§1)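 Competitive binding in porcine membranes: aortic smooth muscle for ETA and cerebellum for ETB, run by a previously reported method. Variation was generally within 10%.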

Experiment [2] deals with T2, Endothelin receptor type B (Sus scrofa, UniProt P35463).
T2 sequence (P35463 whole entry): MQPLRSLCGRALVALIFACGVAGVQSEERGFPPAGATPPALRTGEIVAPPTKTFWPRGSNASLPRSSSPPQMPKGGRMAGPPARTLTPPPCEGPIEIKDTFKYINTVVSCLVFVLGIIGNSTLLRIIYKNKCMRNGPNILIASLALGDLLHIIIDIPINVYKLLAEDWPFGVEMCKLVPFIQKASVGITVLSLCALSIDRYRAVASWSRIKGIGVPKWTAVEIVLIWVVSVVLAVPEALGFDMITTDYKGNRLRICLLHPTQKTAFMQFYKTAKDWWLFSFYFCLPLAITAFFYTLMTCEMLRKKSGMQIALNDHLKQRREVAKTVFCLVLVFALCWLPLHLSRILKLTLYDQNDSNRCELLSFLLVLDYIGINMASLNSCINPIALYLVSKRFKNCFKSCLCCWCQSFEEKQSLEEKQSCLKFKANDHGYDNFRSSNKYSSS
Put plainly: Binding affinity towards endothelin B receptor in porcine cerebellum membranes. Type of experiment: cell membranes, Membrane. A digest of the protocol: as §1

`CCCCCC[C@@H](NC(=O)[C@@H](Cc1c(Br)[nH]c2ccccc12)NC(=O)C(CC(C)C)NC(=O)N1[C@H](C)CCC[C@@H]1C)C(=O)O` (stereo partly specified): the results for the IC50 in experiment [1] and in experiment [2] were 110 nM and 1900 nM, respectively.

In the case of `Cc1[nH]c2ccccc2c1C[C@H]1NC(=O)[C@H](CC(C)C)NC(=O)[C@@H](C(C)C)NC(=O)[C@@H]2CCCN2C(=O)[C@@H](CC(=O)O)NC1=O`, the IC50 in experiment [1] worked out at 51 nM; in experiment [2] it was 870 nM.

As for `Cc1[nH]c2ccccc2c1C[C@H]1NC(=O)[C@H](C2CC2)NC(=O)[C@@H](C(C)C)NC(=O)[C@@H]2CCCN2C(=O)[C@@H](CC(=O)O)NC1=O`, the figures for the IC50 in experiment [1] and in experiment [2] were 8.1 nM and 270 nM, respectively.

Regarding `CCCCC(NC(=O)[C@@H](Cc1c(Cl)[nH]c2ccccc12)NC(=O)C(NC(=O)N1[C@H](C)CCC[C@@H]1C)C(C)CC)C(=O)O` (stereo partly specified), the IC50 in experiment [1] was found to be 51 nM; in experiment [2] it was 4.6 nM.

Take `CC(C)CC(NC(=O)N1[C@H](C)CCC[C@@H]1C)C(=O)N[C@H](Cc1c(Br)[nH]c2ccccc12)C(=O)NC(Cc1cnc[nH]1)C(=O)O` (stereo partly specified): the values for the IC50 in experiment [1] and in experiment [2] were 3.8 nM and 76 nM, respectively.

For the compound `CCCCC(NC(=O)[C@@H](Cc1c(Cl)[nH]c2ccccc12)NC(=O)C(NC(=O)N1[C@H](C)CCC[C@@H]1C)C(C)C)C(=O)O` (stereo partly specified), the IC50 in experiment [1] was 33 nM; in experiment [2], 4.6 nM.

In the case of `CCCCC(NC(=O)[C@@H](Cc1c(Cl)[nH]c2ccccc12)NC(=O)C(CCCC)NC(=O)N1[C@H](C)CCC[C@@H]1C)C(=O)O` (stereo partly specified), the IC50 in experiment [1] stood at 9 nM; in experiment [2], 6.1 nM.

For the compound `CCCC(NC(=O)[C@@H](Cc1c(C#N)[nH]c2ccccc12)NC(=O)C(NC(=O)N1[C@H](C)CCC[C@@H]1C)C(C)C)C(=O)O` (stereo partly specified), the IC50 in experiment [1] came out at 3000 nM; in experiment [2], 5.6 nM.

Take `CCCCC(NC(=O)[C@@H](Cc1c(Cl)[nH]c2ccccc12)NC(=O)C(NC(=O)N1[C@H](C)CCC[C@@H]1C)C1CC1)C(=O)O` (stereo partly specified): the IC50 in experiment [1] was found to be 9.3 nM; in experiment [2], 1.3 nM.

`CCCCC(NC(=O)[C@@H](Cc1c(Br)[nH]c2ccccc12)NC(=O)C(CC(C)C)NC(=O)N1CCCCC1)C(=O)O` (stereo partly specified): the IC50 was 26 nM in experiment [1] and 110 nM in experiment [2].

As to `CSCCC(NC(=O)[C@@H](Cc1c(Br)[nH]c2ccccc12)NC(=O)C(CC(C)C)NC(=O)N1[C@H](C)CCC[C@@H]1C)C(=O)O` (stereo partly specified), the results for the IC50 in experiment [1] and in experiment [2] were 2.2 nM and 4.5 nM, respectively.

Take `CSCCC(NC(=O)[C@@H](Cc1c(C)[nH]c2ccccc12)NC(=O)C(CC(C)C)NC(=O)N1[C@H](C)CCC[C@@H]1C)C(=O)O` (stereo partly specified): the IC50 is 8 nM in experiment [1] and 13 nM in experiment [2].

As for `Cc1[nH]c2ccccc2c1C[C@@H](NC(=O)C(CC(C)C)NC(=O)N1[C@H](C)CCC[C@@H]1C)C(=O)NC(Cc1c[nH]cn1)C(=O)O` (stereo partly specified), the IC50 was determined as 2.8 nM in experiment [1] and 99 nM in experiment [2].

As for `CCCC(NC(=O)[C@@H](Cc1c(Br)[nH]c2ccccc12)NC(=O)C(CC(C)C)NC(=O)N1[C@H](C)CCC[C@@H]1C)C(=O)O` (stereo partly specified), the figures for the IC50 in experiment [1] and in experiment [2] were 9.2 nM and 2.1 nM, respectively.

In the case of `CCCCC(NC(=O)[C@@H](Cc1c(C#N)[nH]c2ccccc12)NC(=O)C(CC(C)C)NC(=O)N1[C@H](C)CCC[C@@H]1C)C(=O)O` (stereo partly specified), the half-maximal inhibitory concentration (IC50) in experiment [1] was 470 nM; in experiment [2] it was 1.6 nM.

Regarding `CCCCC(NC(=O)[C@@H](Cc1c(Br)[nH]c2ccccc12)NC(=O)C(CC(C)C)NC(=O)N1CCCCC1C)C(=O)O` (stereo partly specified), the IC50 in experiment [1] amounted to 8.1 nM; in experiment [2], 34 nM.

As for `Cc1[nH]c2ccccc2c1C[C@@H](NC(=O)C(NC(=O)N1[C@H](C)CCC[C@@H]1C)C1CC1)C(=O)NC(Cc1c[nH]cn1)C(=O)O` (stereo partly specified), the IC50 turned out to be 4.8 nM in experiment [1] and 170 nM in experiment [2].

For `CC(C)CC(NC(=O)[C@@H](Cc1c(Br)[nH]c2ccccc12)NC(=O)C(CC(C)C)NC(=O)N1[C@H](C)CCC[C@@H]1C)C(=O)O` (stereo partly specified), the IC50 in experiment [1] came out at 21 nM; in experiment [2], 14 nM.

On to `CCCCC(NC(=O)[C@@H](Cc1c(CC)[nH]c2ccccc12)NC(=O)C(CC(C)C)NC(=O)N1[C@H](C)CCC[C@@H]1C)C(=O)O` (stereo partly specified), for which the IC50 in experiment [1] came out at 180 nM; in experiment [2] it was 5 nM.

Turning to `CCCCC(NC(=O)[C@@H](Cc1c(Cl)[nH]c2ccccc12)NC(=O)C(CC(C)C)NC(=O)N1[C@H](C)CCC[C@@H]1C)C(=O)O` (stereo partly specified), the IC50 in experiment [1] worked out at 15 nM; in experiment [2] it was 5.6 nM.

In the case of `CCCCC(NC(=O)[C@@H](Cc1c(Br)[nH]c2ccccc12)NC(=O)C(CC(C)C)NC(=O)N1[C@H](C)CCC[C@@H]1C)C(=O)O` (stereo partly specified), the IC50 was 5.6 nM in experiment [1] and 2.5 nM in experiment [2].

On to `CCCCC(NC(=O)[C@@H](Cc1c(Cl)[nH]c2ccccc12)NC(=O)C(CC1CC1)NC(=O)N1[C@H](C)CCC[C@@H]1C)C(=O)O` (stereo partly specified), for which the IC50 was determined as 14 nM in experiment [1] and 6.2 nM in experiment [2].

Turning to `CCCSCC(NC(=O)[C@@H](Cc1c(Br)[nH]c2ccccc12)NC(=O)C(CC(C)C)NC(=O)N1[C@H](C)CCC[C@@H]1C)C(=O)O` (stereo partly specified), the IC50 was found to be 2.4 nM in experiment [1] and 1.9 nM in experiment [2].

Regarding `CCCCC(NC(=O)[C@@H](Cc1c(Cl)[nH]c2ccccc12)NC(=O)C(NC(=O)N1[C@H](C)CCC[C@@H]1C)C1CCCC1)C(=O)O` (stereo partly specified), the half-maximal inhibitory concentration (IC50) in experiment [1] was 46 nM; in experiment [2] it was 2.7 nM.

As to `CC(C)CC(NC(=O)N1[C@H](C)CCC[C@@H]1C)C(=O)N[C@H](Cc1c(Br)[nH]c2ccccc12)C(=O)NC(Cc1c[nH]c2ccccc12)C(=O)O` (stereo partly specified), the half-maximal inhibitory concentration (IC50) was found to be 6.7 nM in experiment [1] and 1100 nM in experiment [2].

As for `CCCCC(NC(=O)[C@@H](Cc1c(Br)[nH]c2ccccc12)NC(=O)C(CC(C)C)NC(=O)N1CCCC1)C(=O)O` (stereo partly specified), the IC50 in experiment [1] was 160 nM; in experiment [2] it was 2700 nM.

Consider `CCCCC(NC(=O)[C@@H](Cc1c(C)[nH]c2ccccc12)NC(=O)C(CC(C)C)NC(=O)N1[C@H](C)CCC[C@@H]1C)C(=O)O` (stereo partly specified), for which the values for the 50% inhibitory concentration (IC50) in experiment [1] and in experiment [2] were 9.6 nM and 13 nM, respectively.

Turning to `CCCCC(NC(=O)[C@@H](Cc1c(Br)[nH]c2ccccc12)NC(=O)C(CC(C)C)NC(=O)N1CCCCCC1)C(=O)O` (stereo partly specified), the IC50 in experiment [1] worked out at 9.1 nM; in experiment [2], 28 nM.

With `CCCCC(NC(=O)[C@@H](Cc1c(C)[nH]c2ccccc12)NC(=O)C(NC(=O)N1[C@H](C)CCC[C@@H]1C)C1CC1)C(=O)O` (stereo partly specified), the IC50 in experiment [1] amounted to 5.7 nM; in experiment [2], 2.9 nM.

For the compound `CCCCC(NC(=O)[C@@H](Cc1c(Br)[nH]c2ccccc12)NC(=O)C(CC(C)C)NC(=O)N1CCCCCCC1)C(=O)O` (stereo partly specified), the figures for the IC50 in experiment [1] and in experiment [2] were 27 nM and 26 nM, respectively.

On to `C=CCC(NC(=O)[C@@H](Cc1c(Br)[nH]c2ccccc12)NC(=O)C(CC(C)C)NC(=O)N1[C@H](C)CCC[C@@H]1C)C(=O)O` (stereo partly specified), for which the values for the half-inhibitory concentration (IC50) in experiment [1] and in experiment [2] were 9.8 nM and 4.2 nM, respectively.

Consider `CCCCC(NC(=O)[C@@H](Cc1c(C#N)[nH]c2ccccc12)NC(=O)C(NC(=O)N1[C@H](C)CCC[C@@H]1C)C(C)C(C)C)C(=O)O` (stereo partly specified), for which the results for the IC50 in experiment [1] and in experiment [2] were 810 nM and 7.1 nM, respectively.

As for `CCCCC(NC(=O)[C@@H](Cc1c(Cl)[nH]c2ccccc12)NC(=O)C(CCC)NC(=O)N1[C@H](C)CCC[C@@H]1C)C(=O)O` (stereo partly specified), the IC50 was 20 nM in experiment [1] and 7.9 nM in experiment [2].
